Several values for one entry are separate records, joined by “and”; a condition that tells them apart may be missing. Identical values can stand only once.
System: Fibroblast
Assay: Multiplex assay against human fibroblast
Type: toxicity, cell-based
How it was run: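 On a CQ1 microscope at 37°C and 5% CO2, live cells were imaged after compound addition. They had been stained at seeding with Hoechst33342, BioTracker Green Microtubule Cytoskeleton Dye, MitoTracker Red and Annexin V Alexa Fluor 680. CellPathfinder machine-learning gating assigned cells to Hoechst high-intensity objects or normal cells, normal cells to healthy, pyknosed or fragmented nuclei, and pyknosed cells to mitotic or apoptotic. Tubulin, mitochondrial-mass and membrane-permeability phenotypes are per cents of healthy-nucleus cells.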

[1] = 12 h, 1 µM, compound concentration 1 uM, replicate 1
[2] = 12 h, 1 µM, compound concentration 1 uM, replicate 2
[3] = 12 h, 10 µM, compound concentration 10 uM, replicate 1
[4] = 12 h, 10 µM, compound concentration 10 uM, replicate 2
[5] = 24 h, 1 µM, compound concentration 1 uM, replicate 1
[6] = 24 h, 1 µM, compound concentration 1 uM, replicate 2
[7] = 24 h, 10 µM, compound concentration 10 uM, replicate 1
[8] = 24 h, 10 µM, compound concentration 10 uM, replicate 2
[9] = 48 h, 10 µM, compound concentration 10 uM, replicate 1
[10] = 48 h, 10 µM, compound concentration 10 uM, replicate 2

## NC(=O)Nc1cc(-c2cccc(F)c2)sc1C(=O)N[C@H]1CCCNC1 [AZD-7762]
[1]
  Population Apoptotic (%): 69%
  Population Fragmented Nuclei (%): 20%
  Population Healthy Nuclei (%): 62%
  Population Hoechst High Intensity Objects (%): 14%
  Population Membrane Permeable-Phenotype (%): 8%
  Population Mitochondria Different-Phenotype (%): 0%
  Population Mitotic Cells (%): 30%
  Population Normal (%): 85%
  Population Pyknosed Nuclei (%): 17%
  Population Tubulin-Different-Phenotype (%): 1%
  Total Cell Count: 226
[2]
  Population Apoptotic (%): 60%
  Population Fragmented Nuclei (%): 42%
  Population Healthy Nuclei (%): 49%
  Population Hoechst High Intensity Objects (%): 29%
  Population Membrane Permeable-Phenotype (%): 16%
  Population Mitochondria Different-Phenotype (%): 3%
  Population Mitotic Cells (%): 40%
  Population Normal (%): 70%
  Population Pyknosed Nuclei (%): 8%
  Population Tubulin-Different-Phenotype (%): 13%
  Total Cell Count: 87
[3]
  Population Apoptotic (%): 73% and 68%
  Population Fragmented Nuclei (%): 47% and 34%
  Population Healthy Nuclei (%): 35% and 51%
  Population Hoechst High Intensity Objects (%): 16% and 18%
  Population Membrane Permeable-Phenotype (%): 6% and 7%
  Population Mitochondria Different-Phenotype (%): 3%
  Population Mitotic Cells (%): 26% and 31%
  Population Normal (%): 83% and 81%
  Population Pyknosed Nuclei (%): 17% and 14%
  Total Cell Count: 106 and 295
[4]
  Population Apoptotic (%): 46% and 44%
  Population Fragmented Nuclei (%): 22% and 60%
  Population Healthy Nuclei (%): 25% and 27%
  Population Membrane Permeable-Phenotype (%): 21% and 20%
  Population Mitotic Cells (%): 53% and 55%
  Population Normal (%): 94% and 67%
  Population Tubulin-Different-Phenotype (%): 21% and 35%
  Total Cell Count: 79 and 110
[5]
  Population Apoptotic (%): 61%
  Population Fragmented Nuclei (%): 25%
  Population Healthy Nuclei (%): 62%
  Population Hoechst High Intensity Objects (%): 14%
  Population Membrane Permeable-Phenotype (%): 11%
  Population Mitochondria Different-Phenotype (%): 1%
  Population Mitotic Cells (%): 38%
  Population Normal (%): 85%
  Population Pyknosed Nuclei (%): 12%
  Population Tubulin-Different-Phenotype (%): 2%
  Total Cell Count: 238
[6]
  Population Apoptotic (%): 0%
  Population Fragmented Nuclei (%): 40%
  Population Healthy Nuclei (%): 60%
  Population Hoechst High Intensity Objects (%): 26%
  Population Membrane Permeable-Phenotype (%): 10%
  Population Mitochondria Different-Phenotype (%): 0%
  Population Mitotic Cells (%): 0%
  Population Normal (%): 73%
  Population Pyknosed Nuclei (%): 0%
  Population Tubulin-Different-Phenotype (%): 10%
  Total Cell Count: 68
[7]
  Population Apoptotic (%): 37% and 82%
  Population Fragmented Nuclei (%): 47% and 41%
  Population Healthy Nuclei (%): 44% and 47%
  Population Hoechst High Intensity Objects (%): 27% and 14%
  Population Mitochondria Different-Phenotype (%): 4% and 0%
  Population Normal (%): 72% and 85%
  Population Pyknosed Nuclei (%): 8% and 10%
  Total Cell Count: 129 and 316
[8]
  Population Apoptotic (%): 57% and 92%
  Population Healthy Nuclei (%): 32% and 16%
  Population Hoechst High Intensity Objects (%): 29% and 20%
  Population Membrane Permeable-Phenotype (%): 100%
  Population Normal (%): 70% and 80%
  Population Pyknosed Nuclei (%): 66%
  Total Cell Count: 115 and 75
[9]
  Population Apoptotic (%): 25%
  Population Fragmented Nuclei (%): 59%
  Population Healthy Nuclei (%): 36%
  Population Hoechst High Intensity Objects (%): 31%
  Population Membrane Permeable-Phenotype (%): 17%
  Population Mitochondria Different-Phenotype (%): 4%
  Population Mitotic Cells (%): 75%
  Population Normal (%): 68%
  Population Pyknosed Nuclei (%): 3%
  Population Tubulin-Different-Phenotype (%): 24%
  Total Cell Count: 162
[10]
  Population Apoptotic (%): 100%
  Population Healthy Nuclei (%): 37%
  Population Hoechst High Intensity Objects (%): 13%
  Population Mitochondria Different-Phenotype (%): 2%
  Population Mitotic Cells (%): 0%
  Population Normal (%): 86%
  Population Pyknosed Nuclei (%): 2%
  Population Tubulin-Different-Phenotype (%): 14%
  Total Cell Count: 126
